Measured values: ChEMBL document CHEMBL1932990, “Synthesis and antifungal activity of 6,7-bis(arylthio)-quinazoline-5,8-diones and furo[2,3-f]quinazolin-5-ols” (2012)
Values after ≈ are worked out from the molar mass of the structure shown.

Key:
Type in all cases: functional
Candida albicans = assay: Antifungal activity against Candida albicans Berkout KCCM 50235 after 1 day by twofold broth dilution method; details: Berkout KCCM 50235, 24 h
Summary of the method: (§1)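 Two-fold broth dilution in modified Sabouraud dextrose broth. Inoculum about 1 × 10⁵ cells/mL. Test agents at final concentrations from 0.2 to 50.0. Incubated at 37 °C, and MIC read after 1 day. Fluconazole and 5-fluorocytosine served as standard agents.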

Candida tropicalis = assay: Antifungal activity against Candida tropicalis Berkout KCCM 50662 after 1 day by twofold broth dilution method; details: Berkout KCCM 50662, 24 h; summary of the method: as §1
Pichia kudriavzevii = assay: Antifungal activity against Candida krusei Berkout KCCM 11655 after 1 day by twofold broth dilution method; details: Berkout KCCM 11655, 24 h; summary of the method: as §1
Cryptococcus neoformans = assay: Antifungal activity against Cryptococcus neoformans KCCM 50564 after 1 day by twofold broth dilution method; details: KCCM 50564, 24 h; summary of the method: as §1
Aspergillus niger = assay: Antifungal activity against Aspergillus niger KCTC 1231 after 2 days by twofold broth dilution method; details: KCTC 1231, 48 h
Summary of the method: (§2)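 Two-fold broth dilution in modified Sabouraud dextrose broth. Inoculum about 1 × 10⁵ cells/mL. Test agents at final concentrations from 0.2 to 50.0. Incubated at 37 °C, and MIC read after 2 days. Fluconazole and 5-fluorocytosine served as standard agents.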

Aspergillus flavus = assay: Antifungal activity against Aspergillus flavus KCCM 11899 after 2 days by twofold broth dilution method; details: KCCM 11899, 48 h; summary of the method: as §2

| Compound | MIC (Candida albicans) [µg/mL] | MIC (Candida tropicalis) [µg/mL] | MIC (Pichia kudriavzevii) [µg/mL] | MIC (Cryptococcus neoformans) [µg/mL] | MIC (Aspergillus niger) [µg/mL] | MIC (Aspergillus flavus) [µg/mL] |
| --- | --- | --- | --- | --- | --- | --- |
| Cc1cccc(SC2=C(Sc3cccc(C)c3)C(=O)c3ncncc3C2=O)c1 | 3.2 (≈ 7.91 µM) | 12.5 (≈ 30.9 µM) | 25 (≈ 61.8 µM) | 0.8 (≈ 1.98 µM) | 1.6 (≈ 3.96 µM) | 6.3 (≈ 15.6 µM) |
| O=C1C(Sc2ccc(Br)cc2)=C(Sc2ccc(Br)cc2)C(=O)c2ncncc21 | 6.3 (≈ 11.8 µM) | 50 (≈ 93.6 µM) | 6.3 (≈ 11.8 µM) | 12.5 (≈ 23.4 µM) | 3.2 (≈ 5.99 µM) | 6.3 (≈ 11.8 µM) |
| CCOC(=O)c1c(N)oc2c1c(Sc1ccc(Cl)cc1)c(O)c1ncncc12 | 25 (≈ 60.1 µM) | 50 (≈ 120 µM) | 50 (≈ 120 µM) | 6.3 (≈ 15.1 µM) | 3.2 (≈ 7.69 µM) | 6.3 (≈ 15.1 µM) |
| O=C1C(Sc2ccc(F)c(F)c2)=C(Sc2ccc(F)c(F)c2)C(=O)c2ncncc21 | 12.5 (≈ 27.9 µM) | 6.3 (≈ 14 µM) | 12.5 (≈ 27.9 µM) | 6.3 (≈ 14 µM) | 12.5 (≈ 27.9 µM) | 1.6 (≈ 3.57 µM) |
| Cc1ccc(SC2=C(Sc3ccc(C)cc3)C(=O)c3ncncc3C2=O)cc1 | 12.5 (≈ 30.9 µM) | 6.3 (≈ 15.6 µM) | 6.3 (≈ 15.6 µM) | 50 (≈ 124 µM) | 3.2 (≈ 7.91 µM) | 3.2 (≈ 7.91 µM) |
| CCOC(=O)c1c(N)oc2c1c(SCC)c(O)c1ncncc12 | 50 (≈ 150 µM) | 25 (≈ 75 µM) | 25 (≈ 75 µM) | 12.5 (≈ 37.5 µM) | 3.2 (≈ 9.6 µM) | 6.3 (≈ 18.9 µM) |
| COc1ccc(OC)c2ncncc12 | > 50 | > 50 | 50 (≈ 263 µM) | 50 (≈ 263 µM) | 25 (≈ 131 µM) | 50 (≈ 263 µM) |
| CCOC(=O)c1c(N)oc2c1c(Sc1cccc(Cl)c1)c(O)c1ncncc12 | 50 (≈ 120 µM) | 25 (≈ 60.1 µM) | 50 (≈ 120 µM) | 12.5 (≈ 30.1 µM) | 25 (≈ 60.1 µM) | 12.5 (≈ 30.1 µM) |
| O=C1C(Sc2ccc(O)cc2)=C(Sc2ccc(O)cc2)C(=O)c2ncncc21 | 3.2 (≈ 7.83 µM) | 3.2 (≈ 7.83 µM) | 25 (≈ 61.2 µM) | 12.5 (≈ 30.6 µM) | 25 (≈ 61.2 µM) | 12.5 (≈ 30.6 µM) |
| CCOC(=O)c1c(N)oc2c1c(Sc1ccc(Br)cc1)c(O)c1ncncc12 | 12.5 (≈ 27.2 µM) | 25 (≈ 54.3 µM) | 25 (≈ 54.3 µM) | 3.2 (≈ 6.95 µM) | 6.3 (≈ 13.7 µM) | 50 (≈ 109 µM) |
| O=C1C(Sc2ccc(Cl)cc2)=C(Sc2ccc(Cl)cc2)C(=O)c2ncncc21 | 6.3 (≈ 14.1 µM) | 12.5 (≈ 28.1 µM) | 3.2 (≈ 7.19 µM) | 6.3 (≈ 14.1 µM) | 1.6 (≈ 3.59 µM) | 3.2 (≈ 7.19 µM) |
| Nc1nc(=O)[nH]cc1F [FLUCYTOSINE] | 3.2 (≈ 24.8 µM) | 3.2 (≈ 24.8 µM) | 6.3 (≈ 48.8 µM) | 12.5 (≈ 96.8 µM) | 6.3 (≈ 48.8 µM) | 6.3 (≈ 48.8 µM) |
| CCOC(=O)c1c(N)oc2c1c(Sc1ccc(F)cc1)c(O)c1ncncc12 | 6.3 (≈ 15.8 µM) | 3.2 (≈ 8.01 µM) | 6.3 (≈ 15.8 µM) | 3.2 (≈ 8.01 µM) | 50 (≈ 125 µM) | 12.5 (≈ 31.3 µM) |
| O=C1C(SCCO)=C(SCCO)C(=O)c2ncncc21 | 25 (≈ 80 µM) | > 50 | 12.5 (≈ 40 µM) | 6.3 (≈ 20.2 µM) | 25 (≈ 80 µM) | 25 (≈ 80 µM) |
| O=C1C(Sc2ccccc2)=C(Sc2ccccc2)C(=O)c2ncncc21 | 6.3 (≈ 16.7 µM) | 6.3 (≈ 16.7 µM) | 6.3 (≈ 16.7 µM) | 25 (≈ 66.4 µM) | 6.3 (≈ 16.7 µM) | 3.2 (≈ 8.5 µM) |
| Cc1ccc(SC2=C(Sc3ccc(C)c(C)c3)C(=O)c3ncncc3C2=O)cc1C | 12.5 (≈ 28.9 µM) | 12.5 (≈ 28.9 µM) | 12.5 (≈ 28.9 µM) | 3.2 (≈ 7.4 µM) | 25 (≈ 57.8 µM) | 12.5 (≈ 28.9 µM) |
| O=C1C(Sc2ccc(F)cc2F)=C(Sc2ccc(F)cc2F)C(=O)c2ncncc21 | 6.3 (≈ 14 µM) | 6.3 (≈ 14 µM) | 12.5 (≈ 27.9 µM) | 1.6 (≈ 3.57 µM) | 12.5 (≈ 27.9 µM) | 6.3 (≈ 14 µM) |
| CCOC(=O)c1c(N)oc2c1c(Sc1ccc(C)cc1)c(O)c1ncncc12 | 3.2 (≈ 8.09 µM) | 6.3 (≈ 15.9 µM) | 6.3 (≈ 15.9 µM) | 3.2 (≈ 8.09 µM) | 6.3 (≈ 15.9 µM) | 6.3 (≈ 15.9 µM) |
| CCSC1=C(SCC)C(=O)c2ncncc2C1=O | 12.5 (≈ 44.6 µM) | 12.5 (≈ 44.6 µM) | 6.3 (≈ 22.5 µM) | 6.3 (≈ 22.5 µM) | 3.2 (≈ 11.4 µM) | 6.3 (≈ 22.5 µM) |
| CCOC(=O)c1c(N)oc2c1c(Sc1ccc(OC)cc1)c(O)c1ncncc12 | 12.5 (≈ 30.4 µM) | 25 (≈ 60.8 µM) | 50 (≈ 122 µM) | 12.5 (≈ 30.4 µM) | 12.5 (≈ 30.4 µM) | 12.5 (≈ 30.4 µM) |
| CCOC(=O)c1c(N)oc2c1c(Sc1ccc(F)c(F)c1)c(O)c1ncncc12 | 3.2 (≈ 7.67 µM) | 3.2 (≈ 7.67 µM) | 6.3 (≈ 15.1 µM) | 6.3 (≈ 15.1 µM) | 12.5 (≈ 29.9 µM) | 3.2 (≈ 7.67 µM) |
| O=C1C(Sc2cccc(F)c2)=C(Sc2cccc(F)c2)C(=O)c2ncncc21 | 6.3 (≈ 15.3 µM) | 25 (≈ 60.6 µM) | 12.5 (≈ 30.3 µM) | 1.6 (≈ 3.88 µM) | 25 (≈ 60.6 µM) | 25 (≈ 60.6 µM) |
| COc1ccc(SC2=C(Sc3ccc(OC)cc3)C(=O)c3ncncc3C2=O)cc1 | 25 (≈ 57.3 µM) | 25 (≈ 57.3 µM) | 3.2 (≈ 7.33 µM) | 6.3 (≈ 14.4 µM) | 3.2 (≈ 7.33 µM) | 0.8 (≈ 1.83 µM) |
| O=C1C(Sc2ccc(F)cc2)=C(Sc2ccc(F)cc2)C(=O)c2ncncc21 | 1.6 (≈ 3.88 µM) | 6.3 (≈ 15.3 µM) | 12.5 (≈ 30.3 µM) | 1.6 (≈ 3.88 µM) | 3.2 (≈ 7.76 µM) | 3.2 (≈ 7.76 µM) |
| OC(Cn1cncn1)(Cn1cncn1)c1ccc(F)cc1F [FLUCONAZOLE] | 50 (≈ 163 µM) | 6.3 (≈ 20.6 µM) | 25 (≈ 81.6 µM) | 6.3 (≈ 20.6 µM) | 25 (≈ 81.6 µM) | 25 (≈ 81.6 µM) |
| O=C1C(Sc2ccccc2F)=C(Sc2ccccc2F)C(=O)c2ncncc21 | 6.3 (≈ 15.3 µM) | 6.3 (≈ 15.3 µM) | 12.5 (≈ 30.3 µM) | 1.6 (≈ 3.88 µM) | 12.5 (≈ 30.3 µM) | 12.5 (≈ 30.3 µM) |
